# High-throughput results: PubChem, several laboratories
# Hits are enriched below; roughly 5.7% of the tested compounds scored in any of these assays.
# SKKanGAS inh: S. pyogenes SKKanGAS growth inhibitors in kanamycin, primary screen, streptokinase expression inhibitor project, SKKanGAS strain, BacTiter-Glo luminescence; 6 h; AID 1662, 2009; 300,000 compounds, 1.3% hits; inhibition, % at 7.5 µM;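 active = mean replicate score, as percent of positive control median, at least 50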;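 note: strain carries kanamycin resistance gene driven by streptokinase promoter and grows in 40 µg/ml kanamycin; loss of luminescence reflects streptokinase promoter inhibition or plain growth inhibition; 0% = median of DMSO wells and 100% = positive control at its reference dose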
# Beta apoptosis: inhibitors of cytokine-induced beta cell apoptosis, primary screen, luminescence. INS-1E cytokine-induced death, ATP luminescence, 48 h; percent of positive-control rescue, neutral wells zero. protection from apoptosis, % (no concentration beside the values). 300,000 compounds, 0.8% hits;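 active = Every replicate reaches about 75%, or at least half do and their mean reaches it too, limit read from the data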;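 note: 0% = cytokine-treated negative control wells and 100% = positive control rescue; higher means more ATP so stronger rescue from cytokine killing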
# T cruzi repl: inhibitors of intracellular T. cruzi growth, primary screen, luminescence, NIH3T3 host cells; 300,000 compounds, 1.4% hits; inhibition, % (concentration not given with the values); AID 1885, 2009; T. cruzi beta-gal in NIH3T3, 90 h;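 active = mean inhibition across valid replicates above about 55%, limit read from the data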;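 note: signal also drops with host cell toxicity which is not excluded here; 0% = plate median of DMSO wells and 100% = zero luminescence signal; higher percent means less beta-gal luminescence so fewer parasites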
#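 Assay system: NIH/3T3 host cells with β-galactosidase reporter T. cruzi; input: 5,000 host fibroblasts per well; compound: single 50 nL compound addition per well in DMSO; timing: ≥90 h infection period, 3 h prior cell attachment; measured by: GalScreen β-gal luminescence, detergent lysis, 60 min; evaluation: percent inhibition of parasite-derived β-gal signal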
# Mdm2-MdmX inh: inhibitors of human Mdm2-MdmX association, primary screen, cell-based, luminescence, split luciferase, SaOS-2, uHTS. AID 485346, 2010. Protein Mdm4 (Homo sapiens) + E3 ubiquitin-protein ligase Mdm2 (Homo sapiens), …. SaOS-2 split-luciferase Mdm2/MdmX complementation. inhibition, % at 8 µM. 330,000 compounds, 3% hits;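 active = inhibition of at least 50% at 8 µM in the primary screen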
# Target sequence (O15151 whole entry, looked up): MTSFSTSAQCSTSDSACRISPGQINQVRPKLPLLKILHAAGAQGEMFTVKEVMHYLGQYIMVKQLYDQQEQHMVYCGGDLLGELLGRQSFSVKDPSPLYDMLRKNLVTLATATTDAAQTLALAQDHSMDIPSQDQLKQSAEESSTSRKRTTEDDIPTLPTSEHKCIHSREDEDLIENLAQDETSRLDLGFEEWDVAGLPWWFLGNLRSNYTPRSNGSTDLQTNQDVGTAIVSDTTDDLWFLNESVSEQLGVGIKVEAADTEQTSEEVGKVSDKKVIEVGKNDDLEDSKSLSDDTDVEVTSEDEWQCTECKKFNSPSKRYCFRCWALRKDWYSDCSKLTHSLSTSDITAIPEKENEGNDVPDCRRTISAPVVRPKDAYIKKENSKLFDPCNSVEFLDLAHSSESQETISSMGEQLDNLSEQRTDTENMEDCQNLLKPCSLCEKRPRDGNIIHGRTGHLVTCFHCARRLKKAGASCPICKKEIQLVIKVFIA
# Target sequence (Q00987 whole entry, looked up): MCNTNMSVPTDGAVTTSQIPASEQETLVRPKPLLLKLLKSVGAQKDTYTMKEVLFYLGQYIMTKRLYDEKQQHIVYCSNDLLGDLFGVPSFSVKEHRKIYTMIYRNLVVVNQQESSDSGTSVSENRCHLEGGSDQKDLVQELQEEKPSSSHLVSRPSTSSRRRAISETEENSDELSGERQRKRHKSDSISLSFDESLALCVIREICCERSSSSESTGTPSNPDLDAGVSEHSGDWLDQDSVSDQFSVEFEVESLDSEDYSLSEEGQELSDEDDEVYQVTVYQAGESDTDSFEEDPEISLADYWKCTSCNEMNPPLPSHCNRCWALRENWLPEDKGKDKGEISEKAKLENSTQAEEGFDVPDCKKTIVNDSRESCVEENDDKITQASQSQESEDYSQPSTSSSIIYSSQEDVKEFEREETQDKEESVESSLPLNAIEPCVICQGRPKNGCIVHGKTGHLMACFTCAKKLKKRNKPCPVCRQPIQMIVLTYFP
# Calb FLC: C. albicans growth inhibition with fluconazole, primary screen, CaCi-2 strain, Alamar Blue fluorescence; growth inhibition, % (test concentration not listed); C. albicans CaCi-2 (fluconazole-resistant clinical isolate) + fluconazole, 48 h; 300,000 compounds, 0.57% hits;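 active = growth inhibition above about 58% in most replicates, limit read from the data, passing the limit was not always enough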;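 note: all wells also contain fluconazole at 8 µg/ml as a sub-toxic cotreatment; 0% = median of DMSO wells and 100% = median of geldanamycin control wells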
# CSC inhib: cancer stem cell viability inhibitors, primary screen, luminescence. cancer stem cell-like cells viability. inhibition, % at 7.5 µM. 300,000 compounds, 1.1% hits. AID 2717, 2010; in the data active = inhibition above about 75%; tested in HMLE shEcad cells
# Mdm2 MdmX conf: Mdm2-MdmX complex disruptors, retested hits, confirmation, luminescence, single concentration | shares compounds with Mdm2-MdmX inh | Mdm2-MdmX binding, luminescent assay | inhibition, % at 8 µM | 10,000 compounds, 55% hits | AID 489028, 2010; in the data active = inhibition above about 40%
# FLuc counter: full-length luciferase signal inhibition, confirmation, counter-screen for Mdm2/MdmX interaction inhibitor project, cell-based, single concentration, SaOS-2; AID 504607, 2011; SaOS-2 full-length luciferase counterscreen, luminescence; 6,200 compounds, 77% hits; shares compounds with Mdm2-MdmX inh; inhibition, % at 8 µM;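 active = mean inhibition at 8 µM reaching about 37%, which flags the compound as non-specific, limit read from the data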;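 note: p53-null SaOS-2 cells with luciferase driven by a doxycycline-inducible promoter; compound on cells about two nights before reading with doxycycline added after day one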
# Numbers without * were called inactive; ? = inconclusive; nt = not tested or not shown.
SMILES,SKKanGAS inh,Beta apoptosis,T cruzi repl,Mdm2-MdmX inh,Calb FLC,CSC inhib,Mdm2 MdmX conf,FLuc counter
Cc1oc(-c2ccccc2Cl)nc1CN1CCCC1c1ccc(F)cc1 (stereo not given),-3,0,31,8,-24,4,nt,nt
Cn1nc([N+](=O)[O-])c2c(-c3nc4ccccc4s3)c(N)n(C3CCCCC3)c2c1=O,2,-4,11,51*,-17,24,6,nt
O=[N+]([O-])c1ccc(Cl)cc1Sc1nc2ccccc2o1,67*,-1,26,54*,53,22,16,nt
O=C(NC(=S)Nc1nc(-c2cccc3ccccc23)cs1)c1cc2ccccc2o1,5,0,-30,-1,-4,-22,nt,nt
COCC1CCN(Cc2c(C(=O)N3CCN(C4CCCCC4)CC3)nc3ccccn23)C1 (stereo not given),-2,-3,28,-9,2,0,nt,nt
CN(C)c1ccc(/C=C/c2cc[n+]([O-])cc2)cc1,-2,-6,-4,5,-4,-15,nt,nt
CCCN(CCC)CCCNC(=S)Nc1ccc2nc(N3CCN(CC)CC3)cc(C)c2c1,-5,-8,38,53*,-7,9,30,nt
O=C(NC1CCC(O)CC1)c1cccnc1Sc1ccccc1Cl (stereo not given),-1,nt,2,17,3,-5,nt,nt
Cc1ccc(C)c(N(CC(=O)NCc2ccco2)C(=O)CNS(=O)(=O)c2ccccc2)c1,-4,0,-3,5,3,-1,nt,nt
CCSCCc1nnc(NC(=O)Nc2cccc(C(F)(F)F)c2)s1,12,119*,0,95*,-9,27,95*,50*
Cc1ccc(N2C(=O)CC(C)CC2=O)cc1,4,-5,1,-12,-20,2,nt,nt
COc1ccc(Cn2c(SCc3cc(C)ccc3C)nc3cc(OC)c(OC)cc3c2=N)cc1,109*,105*,59*,84*,-7,142*,100*,51*
COc1ccc(-c2nc(N)n(C(=O)Cc3ccccc3)n2)cc1,19,-24,-7,-13,nt,-6,nt,nt
CCN(Cc1ccc(OC)c(F)c1)C(=O)CCl,-3,-16,8,89*,-3,-13,63*,22
CCCCn1c(N)c(N(CCC(C)C)C(=O)CC2CCCCC2)c(=O)[nH]c1=O,-6,2,5,6,8,-4,nt,nt
COc1ccc(CCNC(=O)CN2c3cccc4cccc(c34)S2(=O)=O)cc1OC,-4,nt,-7,-9,25,7,nt,nt
COc1ccc(N/N=C(/N=Nc2nc(C)cc(=O)[nH]2)c2ccccc2)cc1,36,91*,44,54*,-12,4,77*,31
COC(=O)c1cc(=O)n(Cc2cccs2)c(=Nc2ccccc2)s1,23,-1,54,43,-2,?,nt,nt
COC(=O)C1=C(C)N(Cc2ccccc2)C(=NCCc2ccccn2)N[C@H]1c1cccc(C(F)(F)F)c1,nt,2,nt,81*,nt,4,51*,59*
COc1cc2c(c(OC)c1OC)-c1ccc(NC(=O)c3ccccc3)c(=O)cc1[C@@H](NC(C)=O)CC2,8,18,17,57*,-2,45,65*,63*
NC(=S)N/N=C/c1c[nH]c2ccc(OCc3ccccc3)cc12,-3,nt,45,20,15,17,nt,nt
Cc1ccc(C)c(N2CCN(C(=O)Cn3ncc4c([nH]c5ccc(C)cc54)c3=O)CC2)c1,-2,1,-1,52*,0,-10,-4,nt
O=c1c2ccccc2cnn1CCOc1ccccc1,9,6,-7,60*,-18,20,69*,65*
Cc1ccc(NC(=O)CCc2c[nH]c3ccccc23)nc1,0,nt,-4,83*,-16,nt,73*,52*
CCN(CCCNC(=O)CCn1c(=S)[nH]c2cc3c(cc2c1=O)OCO3)c1cccc(C)c1,5,10,32,57*,18,-10,-17,nt
SMILES,SKKanGAS inh,Beta apoptosis,T cruzi repl,Mdm2-MdmX inh,Calb FLC,CSC inhib,Mdm2 MdmX conf,FLuc counter
CCCc1cnc(N2CCN(C(=O)c3c(-c4ccccc4)noc3C)CC2)nc1,2,-3,3,5,21,-2,nt,nt
Cc1ccc(-n2cc(CN3CCC(CO)(Cc4ccccc4)CC3)cn2)cc1,0,-7,37,37,-23,14,nt,nt
Cn1c(C(=O)NCc2cccs2)cc2oc3ccccc3c21,21,-2,8,77*,0,-11,72*,28
Cn1c(NC(=O)c2cccc(Cn3cc(Cl)cn3)c2)nc2ccccc21,16,23,2,20,29,9,nt,nt
COc1ccccc1NC(=O)c1ccc(CN(c2cc(Cl)ccc2C)S(=O)(=O)c2ccccc2)cc1,5,0,0,61*,-19,-1,33,nt
NC(=O)c1ccc(Cn2c(C(=O)c3cc(Cl)c(N)c(Cl)c3)c3ccccc3[n+]2[O-])cc1,nt,8,nt,53*,nt,47,52*,65*
CCc1nnc(NC(=O)c2ccc(S(=O)(=O)N3CCCC(C)C3)cc2)s1 (stereo not given),4,-9,2,16,-5,nt,nt,nt
Cc1ccc(/C(N)=N/OC(=O)N2CCOCC2)cc1,1,nt,55*,95*,1,nt,51*,126*
CCCCN1C(=S)SC(C)(C)C1/[N+]([O-])=C/c1ccc(S(=O)(=O)NC)cc1 (stereo not given),4,0,0,3,-13,-10,nt,nt
O=C(NCc1ccco1)c1cccc2c1C(=O)c1ccc(/C=C/c3ccccc3)cc1S2(=O)=O,nt,10,nt,53*,nt,44,47*,69*
O=C(CCS(=O)(=O)c1ccccc1)OCc1ccc([N+](=O)[O-])cc1,-4,-8,-7,16,28,nt,nt,nt
